Data reported in ChEMBL document CHEMBL1765004 (2011).
Calls of active or inactive are those of the source. The rule behind the calls is not given here.

Tests used:
HCT-116 [1] = test: Antimicrofilament activity in human HCT116 cells assessed as additional loss of microfilament at 5 uM by rhodamine-phalloidin staining; type: functional, cell-based
HCT-116 [2] = test: Antimicrofilament activity in human HCT116 cells assessed as loss of microfilament at 0.05 uM by rhodamine-phalloidin staining; type: functional, cell-based
HCT-116 [3] = test: Antimicrofilament activity in human HCT116 cells assessed as loss of microfilament network at 0.5 uM by rhodamine-phalloidin staining; type: functional, cell-based
HCT-116 [4] = test: Anticancer activity against human HCT116 cells; type: functional
Method in brief: (§1)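 NCI-DTP 60 cell line screen; GI50 values supplied by NCI-DTP. HCT-116 GI50 for some entries determined instead by a separate group (Henry Ford Hospital). Compounds failing initial single-dose testing at 10 μM (<25% growth inhibition) were not taken to five-dose testing.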

HCT-116 [5] = test: Antimicrofilament activity in human HCT116 cells assessed as additional loss of microfilament at 1 uM by rhodamine-phalloidin staining; type: functional, cell-based
HCT-116 [6] = test: Antimicrofilament activity in human HCT116 cells assessed as loss of microfilament at 0.01 uM by rhodamine-phalloidin staining; type: functional, cell-based
HCT-116 [7] = test: Antimicrofilament activity in human HCT116 cells assessed as loss of microfilament at 0.1 uM by rhodamine-phalloidin staining; type: functional, cell-based
MDA-MB-231 = test: Anticancer activity against human MDA-MB-231 cells; type: functional; method in brief: as §1
NCI-H522 = test: Anticancer activity against human NCI-H522 cells; type: functional; method in brief: as §1
HCT-116 [8] = test: Antimicrofilament activity in human HCT116 cells assessed as complete loss of microfilament network at GI50 concentration by rhodamine-phalloidin staining; type: functional, cell-based
U-251 = test: Anticancer activity against human U251 cells; type: functional; method in brief: as §1
IGROV-1 = test: Anticancer activity against human IGROV1 cells; type: functional; method in brief: as §1
DU-145 = test: Anticancer activity against human DU145 cells; type: functional; method in brief: as §1
LOX IMVI = test: Anticancer activity against human LOXIMVI cells; type: functional; method in brief: as §1
A498 = test: Anticancer activity against human A498 cells; type: functional; method in brief: as §1
HCT-116 [9] = test: Antimicrofilament activity in human HCT116 cells assessed as loss of microfilament at 1 uM by rhodamine-phalloidin staining; type: functional, cell-based
HCT-116 [10] = test: Antimicrofilament activity in human HCT116 cells assessed as loss of microfilament at 5 uM by rhodamine-phalloidin staining; type: functional, cell-based
HCT-116 [11] = test: Antimicrofilament activity in human HCT116 cells assessed as total loss of microfilament network at 1 uM by rhodamine-phalloidin staining; type: functional, cell-based
HCT-116 [12] = test: Antimicrofilament activity in human HCT116 cells assessed as total loss of microfilament network at 0.5 uM by rhodamine-phalloidin staining; type: functional, cell-based
HCT-116 [13] = test: Antimicrofilament activity in human HCT116 cells assessed as total loss of microfilament network at 5 uM by rhodamine-phalloidin staining; type: functional, cell-based
HCT-116 [14] = test: Antimicrofilament activity in human HCT116 cells assessed as additional loss of microfilament at 0.1 uM by rhodamine-phalloidin staining; type: functional, cell-based
HCT-116 [15] = test: Antimicrofilament activity in human HCT116 cells assessed as complete loss of microfilament network at 0.5 uM to 5 uM by rhodamine-phalloidin staining
HCT-116 [16] = test: Anticancer activity against human HCT116 cells at 10 uM; type: functional
[17] = Growth inhibition against human TSU-Pr1 cells assessed as disruption of actin cytoskeleton; type: functional
PC-3 = test: Growth inhibition against human PC3 cells assessed as disruption of actin cytoskeleton; type: functional
LNCaP = test: Growth inhibition against human LNCAP cells assessed as disruption of actin cytoskeleton; type: functional
HCT-116 [18] = test: Cytotoxicity against human HCT116 cells assessed as time required to kill 90% of tumor cells at 0.004 uM by clonogenic assay; type: functional
Method in brief: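 Clonogenic assay: HCT-116 seeded at 200–20 000 cells per 60 mm dish in RPMI + 10% FBS. Drug was given at 1 mg/mL and 10-fold dilutions for 2 h or 24 h, then replaced with drug-free medium, or given continuously. After 7 days colonies were stained with methylene blue and those of ≥50 cells counted, normalized to untreated control. Repeats spanned 100–0.1% survival; endpoint was 90% kill.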

HCT-116 [19] = test: Antimicrofilament activity in human HCT116 cells assessed as additional loss of microfilament network at 0.5 uM by rhodamine-phalloidin staining; type: functional, cell-based

Structure (SMILES) | Activity (HCT-116 [2]) | Activity (HCT-116 [3]) | GI50 (HCT-116 [4]) | Activity (HCT-116 [6]) | Activity (HCT-116 [7]) | GI50 (MDA-MB-231) | GI50 (NCI-H522) [nM] | GI50 (U-251) [nM] | GI50 (IGROV-1) [nM] | GI50 (DU-145) [nM] | GI50 (LOX IMVI) [nM] | GI50 (A498) [nM] | also measured
COC(=O)C[C@@H](NC(=O)[C@@H](Cc1c(Br)[nH]c2ccccc12)N(C)C(=O)[C@H](C)NC(=O)[C@@H](C)C/C(C)=C/[C@H](C)C[C@H](C)O)c1ccc(O)cc1 | inactive | Active | 270 nM | inactive | inactive |  |  |  |  |  |  |  | Activity (HCT-116 [1]): Active; Activity (HCT-116 [5]): Active
CCOC(=O)C[C@@H](NC(=O)[C@@H](Cc1c(Br)[nH]c2ccccc12)N(C)C(=O)[C@H](C)NC(=O)[C@@H](C)C/C(C)=C/[C@H](C)C[C@H](C)O)c1ccc(O)cc1 | inactive | Active | 280 nM | inactive | inactive | 740 nM | 40 | 50 | 170 | 3720 | 160 | 440 | Activity (HCT-116 [8]): Active; Activity (HCT-116 [1]): Active; Activity (HCT-116 [5]): Active
C/C(=C\[C@H](C)C[C@H](C)O)C[C@H](C)C(=O)N[C@@H](C)C(=O)N(C)[C@H](Cc1c(Br)[nH]c2ccccc12)C(N)=O | inactive | Active | 11100 nM | inactive | inactive | 22300 nM |  |  |  |  |  |  | Activity (HCT-116 [9]): inactive; Activity (HCT-116 [10]): inactive
C/C1=C\[C@H](C)C[C@H](C)OC(=O)C[C@H](c2ccc(O)c(O)c2)NC(=O)[C@@H](Cc2c(Br)[nH]c3ccccc23)N(C)C(=O)[C@H](C)NC(=O)[C@@H](C)C1 | Active |  | 70 nM | inactive |  | 90 nM | 60 | 40 | 30 | 80 | 7 | 10 | Activity (HCT-116 [11]): Active; Activity (HCT-116 [12]): Active; Activity (HCT-116 [13]): Active; Activity (HCT-116 [14]): Active; Activity (HCT-116 [15]): Active
C/C1=C\[C@H](C)C[C@H](C)OC(=O)/C=C(/c2ccc(O)c(O)c2)NC(=O)[C@@H](Cc2c(Br)[nH]c3ccccc23)N(C)C(=O)[C@H](C)NC(=O)[C@@H](C)C1 | inactive | Active | 3840 nM | inactive | inactive | 2320 nM |  |  |  |  |  |  | Activity (HCT-116 [9]): inactive; Activity (HCT-116 [10]): inactive
C/C(=C\[C@H](C)C[C@H](C)OC(=O)CC(=O)c1ccc(O)c(O)c1)C[C@H](C)C(=O)N[C@@H](C)C(=O)N(C)[C@H](Cc1c(Br)[nH]c2ccccc12)C(N)=O | inactive |  | inactive | inactive | inactive | inactive |  |  |  |  |  |  | Activity (HCT-116 [9]): inactive; inhibition at 10 µM (HCT-116 [16]): < 25%; Activity (HCT-116 [10]): inactive
C/C1=C\[C@H](C)C[C@H](C)OC(=O)C[C@H](c2ccc(O)cc2)NC(=O)[C@@H](Cc2c(Br)[nH]c3ccccc23)N(C)C(=O)[C@H](C)NC(=O)[C@@H](C)C1 [JASPAMIDE] | inactive |  | 40 nM | inactive | inactive | 10 nM | 30 | 70 | 20 | 30 | 10 | 30 | GI50 [17]: 170000 nM; GI50 (PC-3): 65000 nM; Activity (HCT-116 [11]): Active; GI50 (LNCaP): 41000 nM; Time (HCT-116 [18]): 7 days; Activity (HCT-116 [12]): Active; Activity (HCT-116 [13]): Active; Activity (HCT-116 [15]): Active
C=C1C[C@H](C)C(=O)N[C@@H](C)C(=O)N(C)[C@H](Cc2c(Br)[nH]c3ccccc23)C(=O)N[C@@H](c2ccc(O)cc2)CC(=O)O[C@@H](C)C[C@@H](C)C1=O [JASPLAKINOLIDE B] | inactive |  | 140 nM | inactive | Active | 40 nM |  |  |  |  |  |  | Activity (HCT-116 [8]): Active; Activity (HCT-116 [19]): Active; Activity (HCT-116 [1]): Active; Activity (HCT-116 [5]): Active
CC[C@@H]1NC(=O)[C@@H](C)C/C(C)=C/[C@H](C)C[C@H](C)OC(=O)C[C@H](c2ccc(O)cc2)NC(=O)[C@@H](Cc2c(Br)[nH]c3ccccc23)N(C)C1=O [JASPLAKINOLIDE D] |  |  | 20 nM |  |  | 20 nM | 30 | 10 | 8 | 20 | 3 | 2 | 
C/C1=C\[C@H](C)C[C@H](C)OC(=O)C[C@H](c2ccc(O)cc2)NC(=O)[C@@H](Cc2c(Br)[nH]c3ccccc23)N(C)C(=O)[C@H](C)NC(=O)CC1 [JASPLAKINOLIDE F] |  |  | 110 nM |  |  | 260 nM | 610 | 50 | 20 | 290 | 30 | 210 | 
C/C1=C\[C@H](C)C[C@H](C)OC(=O)C[C@H](c2ccc(O)cc2)NC(=O)[C@@H](Cc2c(Br)[nH]c3ccccc23)NC(=O)[C@H](C)NC(=O)[C@@H](C)C1 [JASPLAKINOLIDE M] |  |  | 130 nM |  |  | 210 nM | 200 | 60 | 30 | 250 | 20 | 170 | 
C/C1=C\[C@H](C)C[C@H](C)OC(=O)C[C@H](c2ccc(O)cc2)NC(=O)[C@@H](Cc2c[nH]c3ccccc23)N(C)C(=O)[C@H](C)NC(=O)[C@@H](C)C1 [JASPLAKINOLIDE Q] |  |  | 50 nM |  |  | 70 nM | 160 | 30 | 10 | 100 | 20 | 80 | 
C/C1=C\[C@H](C)C[C@H](C)OC(=O)C[C@H](c2ccc(O)cc2)NC(=O)[C@@H](Cc2c(Br)[nH]c3cc(Br)ccc23)N(C)C(=O)[C@H](C)NC(=O)[C@@H](C)C1 [JASPLAKINOLIDE R1] | inactive |  | 60 nM | inactive | inactive | 90 nM | 3 | 30 | 30 | 310 | 40 | 40 | Activity (HCT-116 [11]): Active; Activity (HCT-116 [12]): Active; Activity (HCT-116 [13]): Active; Activity (HCT-116 [15]): Active
C/C(=C\[C@H](C)C[C@H](C)O)C[C@H](C)C(=O)N[C@@H](C)C(=O)N(C)[C@H](Cc1c(Br)[nH]c2ccccc12)C(=O)N[C@H](CC(=O)O)c1ccc(O)cc1 [JASPLAKINOLIDE Z1] | inactive | Active | 13700 nM | inactive | inactive | 2500 nM | 120 | 600 | 1760 | 18800 | 280 |  | Activity (HCT-116 [9]): inactive; Activity (HCT-116 [10]): inactive
